HSP90 inh – blocks HSP90-mediated luciferase refolding in reticulocyte lysate; inhibition, % at 5.6 µM; Rabbit reticulocyte lysate, luciferase refolding luminescence, 3 h; AID 1789; hit rate 0.91% among 290,000;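 active = inhibition above the screen-wide mean plus 3 SD, computed separately per campaign, cut at about 16% in these data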;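 note: 0% = DMSO wells and 100% = 60 µM geldanamycin wells; inhibitors lower the luminescence because luciferase stays unfolded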
STAT1 blocker – reduces IFN-gamma driven STAT1 reporter signal. NIH 3T3 STAT1-luciferase reporter, luminescence. inhibition, % at 5.5 µM. hit rate 0.35% among 200,000;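 active = inhibition above a set limit, the mean inhibition across all tested compounds plus 3 SD, cut at about 34% in these data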;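 note: 0% = IFN-gamma with DMSO and 100% = IFN-gamma with 300 µM nifuroxazide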
PPC-1+TRAIL kill – PPC-1 cancer cell killing with TRAIL present | cell killing (% activity), % at 4 µM or 5 µM | AID 1443 | PPC-1 cells + TRAIL, ATPLite viability luminescence | hit rate 0.41% among 220,000;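 active = cell killing above 50% in the first pass at 4 µM, then a duplicate retest at 5 µM averaging 50% or more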;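 note: plate controls were cells with TRAIL plus DMSO for no effect and medium-only wells lacking cells for full effect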
C8 TRAIL sens – caspase-8 TRAIL sensitization; NB7+C8 cells + TRAIL, ATPlite viability luminescence; inhibition (viability loss, TRAIL sensitization), % at 10 µM; hit rate 1% among 360,000;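 active = compounds causing at least 50% loss of cell viability in the single-dose screen, relative to plate controls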
STAT3 act – STAT3 signaling activation. U3A cells, IL-6 STAT3-luciferase reporter, luminescence; 100% = signal with IL-6 EC80 alone. AID 871. activation (% of control), % at 5.6 µM. hit rate 0.91% among 190,000;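 active = activation above the screen-wide mean of compound activation plus 3 SD, cut at about 130% in these data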;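 note: 0% = background luminescence of wells with medium and substrate only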
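Material: STAT1-lacking human U3A cells, STAT3 luciferase reporter | Benchmarks: IL-6-only wells as 100% reference | Probe or stimulus: IL-6 (33 ng/mL) | Timing: Compound 1 h, then IL-6 6 h at 37 °C | Detection: Luminescence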
STAT3 blocker – STAT3 signaling inhibition; hit rate 0.89% among 190,000; inhibition, % at 5.5 µM; U3A cells, IL-6 STAT3-luciferase reporter, luminescence; host cell line lacks STAT1;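 active = inhibition above the mean inhibition across all screened compounds plus 3 SD, cut at about 44% in these data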;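 note: 0% = DMSO only wells and 100% = 100 µM nifuroxazide control wells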
PPC-1 tox – kills PPC-1 cells | shares compounds with PPC-1+TRAIL kill | PPC-1 viability, ATPlite luminescence, overnight | cytotoxicity, % at 5 µM | hit rate 50% among 1,200;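 active = reconfirmed compounds whose average cytotoxicity reaches 50% or more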;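 note: 0% = DMSO-treated cells and 100% = wells holding medium but no cells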
Active calls of the source: *; . = no result given. Hits are enriched below; roughly 2.3% of the tested compounds scored in any of these assays.

SMILES	HSP90 inh	STAT1 blocker	PPC-1+TRAIL kill	C8 TRAIL sens	STAT3 act	STAT3 blocker	PPC-1 tox
OCCN(C=NC1=NN(c2cccc(C(F)(F)F)c2)CC1)CCO	-10	3	29	-14	105	-5	.
Cc1cc(C)cc(OCC(=O)NC2CCCc3ccccc32)c1 (centres undefined)	0	4	12	10	104	-10	.
O=C(/C=C1\C(=O)Nc2ccccc21)/C=C1\C(=O)Nc2ccccc21	14	.	16	5	.	.	.
COc1cc(C)c2sc3ccccc3c(=O)c2c1NCCN(C)C	.	.	.	24	.	.	.
O=C(Nc1ccccc1Cl)N1C2CCC1CC(O)(c1cccnc1)C2 (centres undefined)	0	-2	-2	-8	106	-2	9
O=C(N/N=C/c1cc(O)ccc1[N+](=O)[O-])c1ccc2c(c1)OCCO2	3	.	80*	89*	.	.	83*
C[C@@H]1CN([C@@H](C)CO)C(=O)CCCn2nncc2CO[C@@H]1CN(C)C(=O)Cc1ccccc1	.	.	.	1	.	.	.
O=C1CN(C(=O)COc2ccc(Cl)c(Cl)c2)c2ccccc2N1	.	.	.	4	.	.	.
COC(=O)c1cccc(S(=O)(=O)N2CCC(n3nnc4cc(F)ccc43)CC2)c1	1	8	10	-1	97	8	24
O/C(=C\c1nc2ccccc2[nH]1)c1cccs1	0	.	.	11	.	.	.
CCc1ccc(-c2cc(N)n(-c3ccccc3)n2)cc1	3	-82	43	46	89	20	44
CCCOc1cccc(C(=O)Nc2cccc(NC(=O)c3ccco3)c2)c1	-5	7	8	2	99	6	.
COc1cc2c(c(O)c1OC)C1Cc3ccc(OC)c(OC)c3CN1CC2 (centres undefined)	.	.	.	0	.	.	.
COc1ccc(C)cc1S(=O)(=O)N(C)CC(=O)NC1CCCCC1	10	5	25	-13	101	2	.
Cc1[nH]n(-c2ccccc2)c(=O)c1C(c1cccc([N+](=O)[O-])c1)c1c(C)[nH]n(-c2ccccc2)c1=O	6	2	25	11	107	-7	.
O=C1c2ccccc2C2=Nc3ccccc3SC(c3cccc(F)c3)C12 (centres undefined)	-1	-6	3	-26	107	-11	.
O=C(NNC(=S)NCc1ccco1)c1ccccc1Br	3	.	.	-6	.	.	.
CC(C)n1c(=O)[nH]c(=O)n1C(C)C	.	.	.	-2	.	.	.
CCOc1ccc(-c2ccc(SCC(=O)Nc3nnc(CC)s3)nn2)cc1	-6	-17	70*	67*	77	31	68*
CCOC(=O)/C(C#N)=C/Nc1ccccc1NS(=O)(=O)c1ccc2c(c1)OCCO2	.	.	.	15	.	.	.
Cc1ccc(-c2c(C)sc(=NC(=O)c3ccco3)n2C)cc1	1	-32	39	65*	76	31	36
CC(=Nc1ccc(C)cc1C)c1sc2ccccc2c1O	0	-48	32	65*	71	36	27
CCOC(=O)CNc1c(-c2ccc(O)cc2)nc2ccc(Cl)cn12	-2	-17	-10	4	105	5	-14
Cc1cc(/C=C2/C(=N)N3C(=NC2=O)SN=C3S(C)(=O)=O)c(C)n1-c1ccccc1F	-1	-15	68*	85*	94	9	70*
CCN(CC)c1ccc(NC(=S)Nc2ccc(F)cc2)cc1	0	4	16	3	104	-2	6
SMILES	HSP90 inh	STAT1 blocker	PPC-1+TRAIL kill	C8 TRAIL sens	STAT3 act	STAT3 blocker	PPC-1 tox
Nc1nc(Nc2cccc(F)c2)nc2ccccc12	0	-50	28	27	103	3	29
Oc1ccc(/C=C/c2ccc3ccccc3n2)cc1	24*	72*	56*	72*	18	102*	56*
CCCn1c(N)c(C(=O)CSc2nnc(Cc3ccccc3)o2)c(=O)n(C)c1=O	3	24	13	4	67	41	8
CCOc1ccc(-c2ccc(SC)nn2)cc1	73*	81*	91*	92*	14	110*	91*
COc1cc2cc(CN(Cc3cccs3)C(=S)Nc3cccc(C)c3)c(=O)[nH]c2cc1OC	4	4	6	.	81	28	.
Cc1ccc2c(c1)cc1c(=O)n(CC(=O)NCCCc3ccccc3)nc(C)n12	0	.	.	-8	.	.	.
COc1ccc(N/C=C\C(=O)c2ccc3c(c2)OCO3)cc1	0	-13	68*	69*	73	30	59*

Screens (PubChem)
